Test results taken from ChEMBL document CHEMBL3603766, “Structure-activity studies of Wnt/β-catenin inhibition in the Niclosamide chemotype: Identification of derivatives with improved drug exposure” (Bioorg Med Chem, 2015).
Activity calls are given as the source filed them. The calls are words filed in the database; no cut-off is given here.

What was measured:
HEK293 = experiment: Inhibition of Wnt/beta-catenin in HEK293 cells assessed as inhibition of Wnt3A-stimulated TOPFlash activity after 8 hrs; type: cell-based; conditions: Homo sapiens, HEK293, 8 h
Method in brief: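 HEK293 cells stably carrying p8xTOPFlash and Renilla pRL-TK, seeded at 100% confluency. Cells given Wnt-3A conditioned medium (from L Wnt-3A cells) containing compound (0.04–10 μM) or DMSO for 8 h. Lysed and read by dual luciferase, firefly normalized to Renilla, Wnt3A+DMSO = 100%. IC50 fit, mean ± SEM, n ≥ 2.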

U2OS = experiment: Inhibition of Wnt/beta-catenin in human U2OS cells assessed as internalization of frizzled-GFP at 12.5 uM after 6 hrs by confocal microscopic analysis; type: cell-based
Method in brief: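 U2OS cells stably expressing Frizzled1-GFP, plated 24 h, then exposed to 12.5 μM compound or DMSO for 6 h at 37 °C. Fixed with 4% paraformaldehyde and imaged by confocal microscopy (488 nm excitation). Punctate scored blind twice on a 0–5 scale against DMSO control.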

HCT-116 [1] = experiment: Cytotoxicity against human HCT116 cells assessed as growth inhibition after 72 hrs by MTS assay; type: functional, cell-based; conditions: HCT-116, 72 h
Method in brief: (§1)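 HCT116 colon cancer cells seeded at 5000 cells/well, exposed to compound at 0.04–10 μM for 72 h, then read by colorimetric MTS. Viability normalized to DMSO set at 100%. IC50 from curve fit, mean ± SEM, n = 3.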

Mus musculus [2] = experiment: Half life in CD1 mouse assessed as niclosamide at 200 mg/kg, po measured for 45 to 240 mins; type: ADME, organism-based; conditions: in vivo
Method in brief: (§2)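 CD1 mice given prodrug orally as a solution in corn oil (20 mg/ml) at 200 mg/kg. Niclosamide in plasma quantified by LC/MS–MS, reported as ng/mL, mean ± SEM.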

Plasma [3] = experiment: Drug metabolism in CD1 mouse plasma assessed as niclosamide production at 200 mg/kg, po measured for 24 hrs by LC/MS-MS analysis; type: ADME, organism-based; conditions: in vivo; method in brief: as §2
Mus musculus [4] = experiment: Tlast in CD1 mouse assessed as niclosamide at 200 mg/kg, po; type: ADME, organism-based; conditions: in vivo; method in brief: as §2
Mus musculus [5] = experiment: Clast in CD1 mouse assessed as niclosamide at 200 mg/kg, po; type: ADME, organism-based; conditions: in vivo; method in brief: as §2
Mus musculus [6] = experiment: AUClast in CD1 mouse assessed as niclosamide at 200 mg/kg, po; type: ADME, organism-based; set-up: dose 200 mg/kg, route oral, time 0 - last; conditions: in vivo; method in brief: as §2
Mus musculus [7] = experiment: Half life in CD1 mouse assessed as niclosamide at 200 mg/kg, po measured for 24 to 48 hrs; type: ADME, organism-based; conditions: in vivo; method in brief: as §2
Mus musculus [8] = experiment: Cmax in CD1 mouse assessed as niclosamide at 200 mg/kg, po; type: ADME, organism-based; set-up: dose 200 mg/kg, route oral; conditions: in vivo; method in brief: as §2
Mus musculus [9] = experiment: Toxicity in NOD/SCID mouse assessed as change in behavior at 200 mg/kg, po administered 6 days a week for 3 weeks; type: organism-based; conditions: in vivo
Method in brief: (§3)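 NOD/SCID mice dosed orally with 200 mg/kg in corn oil, or corn oil vehicle, 6 days a week for 3 weeks. Observed throughout for side effects and behavior. Body weight taken on the first dosing day (week 0) and on the day after the last dose (week 3).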

Mus musculus [10] = experiment: Tmax in CD1 mouse assessed as niclosamide at 200 mg/kg, po; type: ADME, organism-based; conditions: in vivo; method in brief: as §2
Mus musculus [11] = experiment: Toxicity in NOD/SCID mouse assessed as change in body weight at 200 mg/kg, po administered 6 days a week for 3 weeks; type: organism-based; conditions: in vivo; method in brief: as §3
[12] = Oral bioavailability in Sprague-Dawley rat at 5 mg/kg; type: ADME, organism-based; conditions: in vivo
[13] = Volume of distribution at steady state in Sprague-Dawley rat at 2 mg/kg, iv; type: ADME, organism-based; conditions: in vivo
[14] = Half life in Sprague-Dawley rat at 2 mg/kg, iv; type: ADME, organism-based; conditions: in vivo
[15] = Total clearance in Sprague-Dawley rat at 2 mg/kg, iv; type: ADME, organism-based; conditions: in vivo
[16] = Distribution coefficient, log D of the compound at pH 7; type: physicochemical; conditions: octanol/water
Plasma [17] = experiment: Drug level in CD1 mouse plasma treated with DK-520 at 200 mg/kg, po measured for 24 hrs by LC/MS-MS analysis; type: ADME, organism-based; conditions: in vivo; method in brief: as §2
Plasma [18] = experiment: Drug uptake in plasma of CD1 mouse at 200 mg/kg, po by LC/MS-MS analysis; type: ADME, organism-based; conditions: in vivo
Method in brief: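 CD1 mice gavaged at 200 mg/kg with a solution (20 mg/ml) in 90% PEG 300 / 10% 1-methyl-2-pyrrolidinone. Blood sampled predose and at 0.25, 0.5, 1, 2, 4, 8 h. Plasma analyzed by LC/MS–MS, including for a potential active metabolite.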

[19] = Lipophilicity, log P of the compound at pH <=4; type: physicochemical; conditions: octanol/water
[20] = Cytotoxicity against human breast cancer cells assessed as growth inhibition after 72 hrs by Cell Titer Glo Assay; type: functional, cell-based; conditions: Cancer cell lines, pooled result: one value given for 7 cell lines, strains, targets or settings
HCT-116 [21] = experiment: Cytotoxicity against human HCT116 cells assessed as growth inhibition up to 10 uM after 72 hrs by MTS assay; type: functional, cell-based; method in brief: as §1

Structure (SMILES) | IC50 (HEK293) | inhibition (U2OS) | other results
O=C(Nc1ccc([N+](=O)[O-])cc1)c1cc(Cl)ccc1O | 990 nM | Active | –
O=C(Nc1ccc(F)cc1Cl)c1cc(Cl)ccc1O | 1410 nM | Active | –
O=C(Nc1ccc(Cl)c(Cl)c1)c1cc(Cl)ccc1O | 730 nM | Active | –
NC(=O)c1ccc(NC(=O)c2cc(Cl)ccc2O)cc1 | > 12000 nM | inactive | –
O=C(Nc1cc(Cl)ccc1Cl)c1cc(Cl)ccc1O | 750 nM | Active | –
O=C(Nc1ccccc1)c1cc(Cl)ccc1O | 11800 nM | inactive | –
O=C(Nc1ccc(C(F)(F)F)cc1)c1cc(Cl)ccc1O | 290 nM | Active | IC50 (HCT-116 [1]): 670 nM
O=C(Nc1cc(Cl)cc(Cl)c1)c1cc(Cl)ccc1O | 700 nM | Active | –
CCCCCCCC(=O)Oc1ccc(Cl)cc1C(=O)Nc1ccc([N+](=O)[O-])cc1Cl | 230 nM | Active | t1/2 (Mus musculus [2]): 0.69 h; Drug metabolism (Plasma [3]): metabolite_detected; IC50 (HCT-116 [1]): 610 nM; Tlast (Mus musculus [4]): 72 h; Clast (Mus musculus [5]): 49 ng/mL; AUClast (Mus musculus [6]): 22400 ng·h/mL; t1/2 (Mus musculus [7]): 12.2 h; Cmax (Mus musculus [8]): 6100 ng/mL; Activity (Mus musculus [9]): Non-toxic; Tmax (Mus musculus [10]): 0.75 h; Activity (Mus musculus [11]): Non-toxic
O=C(NC(=O)c1cc(Cl)ccc1O)c1ccc(C(F)(F)F)cc1 | > 12000 nM | inactive | –
O=C(Nc1ccc(C(F)(F)F)cc1Cl)c1cc(Cl)ccc1O | 560 nM | Active | bioavailability [12]: 15%; Vd [13]: 1.1 L/kg; IC50 (HCT-116 [1]): 540 nM; half-life [14]: 3.7 h; clearance [15]: 39 mL/min/kg
O=C(Nc1ccc(C(F)(F)F)cc1F)c1cc(Cl)ccc1O | 550 nM | Active | –
CS(=O)(=O)c1ccc(NC(=O)c2cc(Cl)ccc2O)c(Cl)c1 | 7660 nM | inactive | –
O=C(NCc1ccc(C(F)(F)F)cc1)c1cc(Cl)ccc1O | 15100 nM | inactive | –
O=C(Nc1cc(Cl)ccc1O)c1ccc([N+](=O)[O-])cc1 | > 12000 nM | – | –
O=C(Nc1ccccc1Cl)c1cc(Cl)ccc1O | 3050 nM | inactive | –
O=c1oc2ccc(Cl)cc2c(=O)n1-c1ccc(C(F)(F)F)cc1 | 320 nM | Active | –
O=C(c1ccccc1)c1ccc(NC(=O)c2cc(Cl)ccc2O)cc1 | 15000 nM | inactive | –

Structure (SMILES) | IC50 (HEK293) | inhibition (U2OS) | other results
O=C(Nc1cccc(C(F)(F)F)c1)c1cc(Cl)ccc1O | 890 nM | Active | –
O=C(Nc1ccc(Cl)cc1Cl)c1cc(Cl)ccc1O | 420 nM | Active | bioavailability [12]: 12%; Vd [13]: 0.3 L/kg; IC50 (HCT-116 [1]): 1180 nM; half-life [14]: 2.6 h; clearance [15]: 27 mL/min/kg
CC(=O)Oc1ccc(Cl)cc1C(=O)Nc1ccc(C(F)(F)F)cc1Cl | 320 nM | Active | –
O=C(Nc1ccc(F)cc1)c1cc(Cl)ccc1O | 3840 nM | inactive | –
O=C(Nc1ccc(Cl)cc1)c1cc(Cl)ccc1O | 1300 nM | Active | –
CN(C(=O)c1cc(Cl)ccc1O)c1ccc(C(F)(F)F)cc1 | > 12000 nM | inactive | –
O=C(Nc1c(F)cccc1F)c1cc(Cl)ccc1O | > 12000 nM | – | –
O=C(Nc1ccc([N+](=O)[O-])cc1Cl)c1cc(Cl)ccc1O [NICLOSAMIDE] | 340 nM | Active | logD [16]: 4.48; bioavailability [12]: 10%; Vd [13]: 0.9 L/kg; IC50 (HCT-116 [1]): 450 nM; Drug metabolism (Plasma [17]): metabolite_detected; Drug uptake (Plasma [18]): Active; clearance [15]: 20 mL/min/kg; logP [19]: 5.95; IC50 [20]: 130 nM
O=c1oc2ccc(Cl)cc2c(=O)n1-c1ccc(C(F)(F)F)cc1Cl | 330 nM | Active | IC50 (HCT-116 [1]): 550 nM; Drug uptake (Plasma [18]): Active
O=c1oc2ccc(Cl)cc2c(=O)n1-c1ccc([N+](=O)[O-])cc1Cl | 370 nM | – | –
O=C(Nc1ccc(F)cc1F)c1cc(Cl)ccc1O | 4020 nM | inactive | –
O=C(Nc1ccccc1)c1ccc(NC(=O)c2cc(Cl)ccc2O)cc1 | 32900 nM | inactive | –
O=C(Nc1cccc(Cl)c1)c1cc(Cl)ccc1O | 1650 nM | Active | –
O=S(=O)(Nc1ccc(C(F)(F)F)cc1Cl)c1cc(Cl)ccc1O | 2570 nM | inactive | –
CCOC(=O)Oc1ccc(Cl)cc1C(=O)Nc1ccc(C(F)(F)F)cc1Cl | 340 nM | Active | IC50 (HCT-116 [1]): 510 nM
O=C(Nc1c(Cl)cccc1Cl)c1cc(Cl)ccc1O | > 12000 nM | inactive | growth inhibition (GI) (HCT-116 [21]): inactive
O=C(Nc1ccc(F)c(Cl)c1)c1cc(Cl)ccc1O | 1210 nM | Active | –
CC(=O)c1ccc(NC(=O)c2cc(Cl)ccc2O)cc1 | 6420 nM | inactive | –
